Inhibition and fold change (FC) data for three compounds are collected here from ChEMBL document CHEMBL5653631, “A Potent and Selective ULK1 Inhibitor Suppresses Autophagy and Sensitizes Cancer Cells to Nutrient Stress” (iScience, 2018).

The target of test [1] is Dual specificity tyrosine-phosphorylation-regulated kinase 1B (Homo sapiens) (UniProt Q9Y463). Nature of the test: Inhibition of human recombinant DYRK1B at 15 nM in presence of ATP by radiometric assay relative to control.
Test [2] deals with T1, Serine/threonine-protein kinase Nek3 (Homo sapiens) (UniProt P51956).
T1 sequence (whole entry): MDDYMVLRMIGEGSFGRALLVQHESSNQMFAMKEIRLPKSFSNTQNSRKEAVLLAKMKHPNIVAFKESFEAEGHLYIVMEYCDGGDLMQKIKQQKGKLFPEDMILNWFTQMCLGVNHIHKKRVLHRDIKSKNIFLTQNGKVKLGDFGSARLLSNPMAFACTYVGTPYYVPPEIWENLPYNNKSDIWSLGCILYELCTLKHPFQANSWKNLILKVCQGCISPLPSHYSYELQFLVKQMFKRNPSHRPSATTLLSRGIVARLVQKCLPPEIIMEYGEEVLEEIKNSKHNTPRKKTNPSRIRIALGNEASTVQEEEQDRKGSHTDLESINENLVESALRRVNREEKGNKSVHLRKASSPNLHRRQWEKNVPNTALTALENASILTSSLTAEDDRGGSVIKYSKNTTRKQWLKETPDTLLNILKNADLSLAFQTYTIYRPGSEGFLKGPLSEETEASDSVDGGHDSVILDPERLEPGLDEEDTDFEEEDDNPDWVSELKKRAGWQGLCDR
Nature of the test: Inhibition of human recombinant NEK3 at 15 nM in presence of ATP by radiometric assay relative to control.

The target in test [3] is T2, SNF-related serine/threonine-protein kinase (Homo sapiens) (UniProt Q9NRH2).
T2 sequence (whole entry): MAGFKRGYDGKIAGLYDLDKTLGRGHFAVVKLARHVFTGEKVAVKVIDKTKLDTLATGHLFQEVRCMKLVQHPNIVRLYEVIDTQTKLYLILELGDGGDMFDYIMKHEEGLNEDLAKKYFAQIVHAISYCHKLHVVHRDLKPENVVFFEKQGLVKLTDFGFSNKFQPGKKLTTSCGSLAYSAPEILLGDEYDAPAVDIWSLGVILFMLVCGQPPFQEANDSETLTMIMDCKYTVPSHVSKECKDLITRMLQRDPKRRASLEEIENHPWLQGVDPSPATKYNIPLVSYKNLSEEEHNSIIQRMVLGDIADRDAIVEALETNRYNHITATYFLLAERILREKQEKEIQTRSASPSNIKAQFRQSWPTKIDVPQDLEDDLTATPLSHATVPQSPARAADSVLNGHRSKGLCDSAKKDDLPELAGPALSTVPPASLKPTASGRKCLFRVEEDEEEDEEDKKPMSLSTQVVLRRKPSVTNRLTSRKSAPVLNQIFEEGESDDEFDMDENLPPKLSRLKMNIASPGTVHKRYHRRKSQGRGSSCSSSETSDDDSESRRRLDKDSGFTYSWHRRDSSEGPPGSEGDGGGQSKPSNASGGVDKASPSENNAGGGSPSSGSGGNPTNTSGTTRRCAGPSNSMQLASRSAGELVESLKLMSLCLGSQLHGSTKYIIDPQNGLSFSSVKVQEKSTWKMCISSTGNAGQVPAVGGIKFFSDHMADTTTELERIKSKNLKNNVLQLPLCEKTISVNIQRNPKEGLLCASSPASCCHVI
Nature of the test: Inhibition of human recombinant SNRK at 40 nM in presence of ATP by radiometric assay relative to control.

Test [4] deals with Activin receptor type-1-like (Homo sapiens) (UniProt P37023). The test is described as follows: Inhibition of human recombinant ALK1 at 40 nM related to control ULK1. The method, boiled down:
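Radiometric activity assays in a panel of 327 human recombinant kinases, each run in duplicate at one inhibitor concentration. Activity remaining is expressed as percent of vehicle control, and percent inhibition is calculated as 100% minus percent activity remaining.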

The target is the same in test [5]. Nature of the test: Inhibition of human recombinant ALK1 at 500 nM in presence of ATP by radiometric assay relative to control. The method, boiled down: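 Panel of 327 recombinant human kinases, each assayed in vitro by radiometric activity assay in duplicate at a single inhibitor concentration per compound, chosen with reference to its ULK1 inhibition. Activity remaining was expressed as percent of vehicle control, and percent inhibition was calculated as 100 minus percent activity remaining.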

The target in test [6] is T3, Serine/threonine-protein kinase ICK (Homo sapiens) (UniProt Q9UPZ9).
T3 sequence (whole entry): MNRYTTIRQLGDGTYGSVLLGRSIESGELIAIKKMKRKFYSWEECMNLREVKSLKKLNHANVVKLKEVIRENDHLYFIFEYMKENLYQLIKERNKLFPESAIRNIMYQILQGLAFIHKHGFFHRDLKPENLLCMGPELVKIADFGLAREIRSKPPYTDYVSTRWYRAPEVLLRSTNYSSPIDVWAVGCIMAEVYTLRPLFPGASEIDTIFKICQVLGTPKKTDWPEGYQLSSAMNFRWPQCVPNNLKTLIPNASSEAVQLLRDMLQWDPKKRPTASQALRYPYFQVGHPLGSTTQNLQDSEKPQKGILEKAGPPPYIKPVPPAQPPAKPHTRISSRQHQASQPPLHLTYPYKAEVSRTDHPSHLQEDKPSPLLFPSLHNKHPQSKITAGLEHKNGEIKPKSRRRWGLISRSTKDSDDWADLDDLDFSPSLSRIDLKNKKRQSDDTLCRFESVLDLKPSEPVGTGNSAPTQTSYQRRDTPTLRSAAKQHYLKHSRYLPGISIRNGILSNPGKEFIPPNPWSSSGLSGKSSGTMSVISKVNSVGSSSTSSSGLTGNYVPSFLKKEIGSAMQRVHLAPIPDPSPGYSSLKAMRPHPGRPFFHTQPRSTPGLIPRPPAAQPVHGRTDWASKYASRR
The test is described as follows: Inhibition of human recombinant ICK at 500 nM in presence of ATP by radiometric assay relative to control.

Sequence of Activin receptor type-1-like (Homo sapiens) (P37023 whole entry): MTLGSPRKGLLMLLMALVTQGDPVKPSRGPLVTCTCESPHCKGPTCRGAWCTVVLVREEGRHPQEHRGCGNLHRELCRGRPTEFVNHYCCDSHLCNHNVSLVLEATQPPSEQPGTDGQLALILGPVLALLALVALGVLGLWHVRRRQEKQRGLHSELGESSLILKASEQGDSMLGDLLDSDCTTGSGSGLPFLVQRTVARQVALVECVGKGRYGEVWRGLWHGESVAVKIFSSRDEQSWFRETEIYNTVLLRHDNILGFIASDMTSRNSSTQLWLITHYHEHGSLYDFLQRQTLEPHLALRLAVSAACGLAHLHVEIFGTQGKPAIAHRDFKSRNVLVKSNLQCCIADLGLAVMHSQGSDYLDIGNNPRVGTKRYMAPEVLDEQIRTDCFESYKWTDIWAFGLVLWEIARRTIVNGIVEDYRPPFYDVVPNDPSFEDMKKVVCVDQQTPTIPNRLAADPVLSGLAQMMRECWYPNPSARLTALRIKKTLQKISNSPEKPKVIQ
Sequence of Dual specificity tyrosine-phosphorylation-regulated kinase 1B (Homo sapiens) (Q9Y463 whole entry, looked up): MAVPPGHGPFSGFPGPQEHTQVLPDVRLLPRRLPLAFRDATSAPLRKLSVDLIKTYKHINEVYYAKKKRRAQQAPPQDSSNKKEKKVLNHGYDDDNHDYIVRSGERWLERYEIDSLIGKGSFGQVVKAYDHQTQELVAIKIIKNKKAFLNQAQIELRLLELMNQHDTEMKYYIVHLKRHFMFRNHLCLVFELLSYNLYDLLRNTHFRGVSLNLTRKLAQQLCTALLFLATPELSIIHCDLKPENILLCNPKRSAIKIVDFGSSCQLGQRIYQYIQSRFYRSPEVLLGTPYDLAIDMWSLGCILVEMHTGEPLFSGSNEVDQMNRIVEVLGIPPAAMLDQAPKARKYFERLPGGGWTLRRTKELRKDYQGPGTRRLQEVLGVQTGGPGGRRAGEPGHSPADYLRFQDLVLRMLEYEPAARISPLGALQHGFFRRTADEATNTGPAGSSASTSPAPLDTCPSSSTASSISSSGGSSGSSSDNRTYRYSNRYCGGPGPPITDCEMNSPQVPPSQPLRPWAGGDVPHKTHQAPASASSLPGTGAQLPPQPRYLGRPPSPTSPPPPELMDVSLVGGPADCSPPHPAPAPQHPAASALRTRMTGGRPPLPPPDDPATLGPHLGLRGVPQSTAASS

By inhibition is commonly meant how much of the control response was suppressed. With `CC(C)[C@H](NC(=O)c1cc(-c2cnn3cc(-c4ccc(OCCN5CCCCC5)cc4)cnc23)cs1)C(F)(F)F`, the figures for the inhibition in test [1] and in test [2] were 65% and 1%, respectively.
For `O=C(N[C@@H](C1CC1)C(F)(F)F)c1cc(-c2cnn3cc(-c4ccc(F)cc4)cnc23)cs1`, the inhibition in test [3] amounted to 0%. For the same compound, the fold change (FC) in test [4] is 0.01.
As for `CNC(=O)c1ccccc1Oc1nc(Nc2cc(OC)c(OC)c(OC)c2)ncc1Br`, the inhibition was 0% in test [5] and 3% in test [6].
